The values that follow come from paper PMC2810120 (Chemical biology & drug design, 2009).

Non-standard residues stand in square brackets, D forms with d. Residues, ends and D or L forms follow the SMILES beside them. *: point of attachment. pS = N[C@@H](COP(=O)(O)O)C(=O)O; pNA = O=[N+]([O-])c1ccc(N*)cc1

One data set addresses human Pin1 (human) (UniProt Q13526). Briefly: NMR titration.
The nature of the next data set: Plasma stability assay. In kind it is in vitro ADME. The note with it: rat plasma, 37 °C, 20 μM, after 30 min. The essentials:
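Test compound at 20 μM final is incubated in fresh rat plasma at 37 °C. Samples are stopped at 0, 30 and 60 min with two volumes of methanol containing internal standard, then protein is precipitated and samples centrifuged for LC-MS. % parent remaining is taken against the 0 min sample from peak-area ratios to the internal standard. Run in duplicate with a plasma-labile positive control.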

Data set [1] in a line: Parallel artificial membrane permeation assay. Format: in vitro ADME. Conditions: 100 μM compound, pH 7.2, acceptor concentration after 8 h. The essentials: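 Lipid-impregnated hydrophobic filter (lipid applied in chloroform, solvent fully evaporated) separates donor from acceptor wells of phosphate buffer pH 7.2. Test compound is added at 100 μM to the donor side, with stock DMSO <5%. A membrane-free equilibrium well is run in parallel. Acceptor and equilibrium concentrations are measured by LC-MS AUC. % flux is the acceptor concentration after 8 h relative to the membrane-free reference well.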

Chain of UniProt Q13526 (Q13526 whole entry): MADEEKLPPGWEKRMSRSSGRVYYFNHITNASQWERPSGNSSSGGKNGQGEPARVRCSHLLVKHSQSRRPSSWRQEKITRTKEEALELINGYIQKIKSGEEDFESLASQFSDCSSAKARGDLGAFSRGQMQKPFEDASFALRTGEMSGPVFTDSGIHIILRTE

As for Pintide (peptide), in the data set with human Pin1 (human), the Kd is 323 µM.
`N=C(N)NCCC[C@H](NC(=O)[C@@H]1CCCN1C(=O)[C@H](COP(=O)(O)O)NC(=O)[C@H](Cc1ccc(O)cc1)NC(=O)[C@H](Cc1ccccc1)NC(=O)[C@@H](N)Cc1c[nH]c2ccccc12)C(=O)Nc1ccc([N+](=O)[O-])cc1` [Pintide] (H-WFY[pS]PR-pNA; N-terminus and C-terminus assumed): the plasma stability entry in “Plasma stability assay” is recorded as “rapidly degraded”. In addition, the “PAMPA FLUX (%)” value in data set [1] is 14%.
